Holding throughout (assay type): functional, cell-based
Test [1] relates to DU-145. The test is described as follows: In vitro antiproliferative activity against human prostate cancer DU145 cells. The procedure, abridged:
(§1)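 Cells from ATCC grown in RPMI 1640 with 10% fetal calf serum, 2 mM L-glutamine, penicillin/streptomycin and 10 mM HEPES (pH 7.4). Continuous exposure to graded concentrations for four doubling times. MTT added, then 4 h at 37 °C, formazan dissolved in DMSO and optical density read. IC50 is the concentration halving optical density versus untreated controls, from nine serial dilutions in duplicate.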

The next test has as its system L1210. The test can be described thus: In vitro antiproliferative activity against murine leukemia L1210 cells. Particulars: Mus musculus. The procedure, abridged:
as §1

The next test has as its system HT-29. The test can be described thus: In vitro antiproliferative activity against human colon carcinoma HT-29 cells. The procedure, abridged:
as §1

Test [2] relates to DU-145. The test can be described thus: In vitro antiproliferative activity against human prostate cancer DU-145 cells. The procedure, abridged: as §1

In general, IC50 refers to the concentration that inhibits the measured activity by half. The low end stands for greater potency in that assay, the high end for weaker potency in that assay. For the compound `O=C1c2c(c3c4cc(O)ccc4[nH]c3c3cc4ccccc4cc23)C(=O)N1C(CO)CO`, the IC50 came to 2.13 µM with DU-145 [1], 1.19 µM in the test with L1210 and 2.88 µM in the test on HT-29.
As to `CN1C(=O)c2c(c3c4ccccc4n(CCN4CCOCC4)c3c3cc4ccccc4cc23)C1=O`, in the test on L1210, the IC50 was 2.4 µM.
`CN1C(=O)c2c(c3c4ccc(O[Si](C)(C)C(C)(C)C)cc4[nH]c3c3cc4ccccc4cc23)C1=O`: the results for the IC50 with DU-145 [1] and in the test on L1210 were 5.6 µM and 10.1 µM, respectively.
In the case of `O=C1c2c(c3c4cc(O)ccc4[nH]c3c3cc4ccccc4cc23)C(=O)N1CCNCCO`, the concentration for half-maximal inhibition (IC50) in the test on DU-145 [1] stood at 0.63 µM; with L1210, 0.29 µM; with HT-29, 3.76 µM.
Take `CN(C)CCCN1C(=O)c2c(c3c4cc(O)ccc4[nH]c3c3cc4ccccc4cc23)C1=O`: the IC50 was 0.29 µM with DU-145 [1], 0.13 µM in the test on L1210 and 0.84 µM in the test with HT-29.
`CN(C)CCN1C(=O)c2c(c3c4cc(O)ccc4[nH]c3c3cc4ccccc4cc23)C1=O`: the values for the IC50 in the test with DU-145 [1] and in the test on L1210 were 0.108 µM and 0.036 µM, respectively.
Turning to `CN1C(=O)c2c(c3c4ccccc4[nH]c3c3cc4ccccc4cc23)C1=O`, the figures for the IC50 in the test with DU-145 [2] and with L1210 were 1.1 µM and 2.9 µM, respectively.
Regarding `CN(C)CCN1C(=O)c2c(c3c4ccccc4[nH]c3c3cc4ccccc4cc23)C1=O`, the IC50 with DU-145 [1] worked out at 0.29 µM; with L1210 it was 0.21 µM.
In the case of `CN(C)CCCN1C(=O)c2c(c3c4ccc(O)cc4[nH]c3c3cc4ccccc4cc23)C1=O`, the IC50 with DU-145 [1] was determined as 0.76 µM; in the test on L1210, 0.34 µM; in the test on HT-29 it was 1.35 µM.
Consider `CN1C(=O)c2c(c3c4cc(O)ccc4[nH]c3c3cc4ccccc4cc23)C1=O`, for which the IC50 came to 6.8 µM in the test with DU-145 [1] and 3.9 µM with L1210.
The like results for `CN(C)CCn1c2ccccc2c2c3c(c4cc5ccccc5cc4c21)C(=O)N(C)C3=O` were, in that order, 4.7 µM and 2.4 µM.
In the same order, the values of `CN(C)CCN1C(=O)c2c(c3c4ccc(O)cc4[nH]c3c3cc4ccccc4cc23)C1=O` are 0.25 µM and 0.11 µM.
Take `CN1C(=O)c2c(c3c4ccccc4n(CC(O)CO)c3c3cc4ccccc4cc23)C1=O` (centres undefined): the IC50 in the test on DU-145 [1] stood at 2.31 µM; in the test on L1210, 1.26 µM; in the test with HT-29 it was 3.69 µM.
`CN1C(=O)c2c(c3c4ccc(O)cc4[nH]c3c3cc4ccccc4cc23)C1=O`: the figures for the IC50 with DU-145 [1] and in the test with L1210 were 4.7 µM and 5.2 µM, respectively.
As to `COC1C(O)[C@@H](O)[C@H](n2c3c(Cl)cccc3c3c4c(c5c6cccc(Cl)c6[nH]c5c32)C(=O)NC4=O)O[C@@H]1CO` (single isomer, unassigned) [REBECCAMYCIN], inhibition with L1210 was half-maximal at 0.14 µM (IC50).
In the case of `CN(C)CCOc1ccc2c(c1)[nH]c1c3cc4ccccc4cc3c3c(c21)C(=O)N(C)C3=O`, the IC50 was determined as 4.5 µM in the test with DU-145 [1] and 1.5 µM in the test on L1210.
As to `O=C1c2c(c3c4ccc(O)cc4[nH]c3c3cc4ccccc4cc23)C(=O)N1CCNCCO`, the IC50 amounted to 1.11 µM in the test on DU-145 [1], 0.51 µM in the test on L1210 and 5.5 µM in the test on HT-29.
For `C=CCn1c2ccccc2c2c3c(c4cc5ccccc5cc4c21)C(=O)N(C)C3=O`, the IC50 with DU-145 [1] amounted to 59.7 µM; in the test with L1210, 34 µM; in the test with HT-29 it was 65.7 µM.
In the same order, the values of `O=C1c2c(c3c4ccc(O)cc4[nH]c3c3cc4ccccc4cc23)C(=O)N1C(CO)CO` are 0.0068 µM, 0.2 µM and 1.34 µM.

The record behind these values is ChEMBL document CHEMBL1142698, “Synthesis and biological evaluation of novel naphthocarbazoles as potential anticancer agents” (J Med Chem, 2005).
